Data as given in ChEMBL document CHEMBL1148481, “Linker length modulates DNA cross-linking reactivity and cytotoxic potency of C8/C8' ether-linked C2-exo-unsaturated pyrrolo[2,1-c][1,4]benzodiazepine (PBD) dimers” (J Med Chem, 2004).

How the values were obtained:
[1] = Compound was tested for percentage inhibition of restriction endonuclease BamH1 enzyme at a concentration of 25 uM;Inhibited
[2] = test system: K562; test: Dose required to induce 50 percent decrease in tail moment of the DNA of K562 cells following a 1 hour treatment; format: functional, Homo sapiens
Method in brief: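 Alkaline Comet assay in K562 cells after 1 h drug exposure, done on ice in subdued light. Cells were irradiated (10 Gy), embedded in agarose, lysed 1 h at pH 10.5, held in alkali 45 min and electrophoresed 25 min at pH 12.5. Slides were propidium iodide stained; 25 cells per duplicate slide. Value is the dose giving 50% decrease in tail moment relative to irradiated controls.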

[3] = test system: Nucleic Acid; test: Thermal stabilization of duplex form of calf thymus DNA after incubation for 18 hours; format: functional; conditions: Bos taurus
Method in brief: (§1)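 UV melting of calf thymus DNA (100 μM phosphate, 50 μM bp) with ligand at 20 μM (ligand:DNA 1:5) in pH 7.00 buffer (10 mM sodium phosphate, 1 mM EDTA), ≤0.6% v/v MeOH with correction. Samples were preincubated at 37 °C for the stated time, heated at 1 °C/min over 45–98 °C and monitored at 260 nm. ΔTm is the midpoint shift versus free DNA, from at least three determinations.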

[4] = test system: Nucleic Acid; test: Compound dose required to induce 50 percent cross linking in naked plasmid pBR322 DNA following incubation with agent for 2 hours at 37 degree C; format: functional
Method in brief: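 Denatured at 90 °C for 2.5 min in 30% DMSO and run on 0.8% agarose, 40 V, 14–16 h. Autoradiography and laser densitometry of double- vs single-stranded bands gave dose–response curves; mean of ≥3 experiments.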

[5] = Compound was tested for inhibition of restriction endonuclease BamH1 enzyme at a concentration of 17.5 uM;Inhibited
Method in brief: (§2)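 BamHI protection assay: a 512-bp PvuII plasmid fragment with a single BamHI site (500 ng) was incubated with the PBD (methanol stock 10 mM) for 16 h at 37 °C. It was then digested with BamHI (10 units) for 1 h at 37 °C. Cut and uncut DNA were resolved on a 1% agarose TBE gel, stained with ethidium bromide, and the cut fraction was quantified versus dose.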

[6] = test system: Nucleic Acid; test: Thermal stabilization of duplex form of calf thymus DNA after incubation for 0 hours; format: functional; conditions: Bos taurus; method in brief: as §1
[7] = test system: K562; test: Inhibitory concentration against human K562 leukemia cells following incubation for 1 hour; format: functional, cell-based; conditions: K562, 1 h
Method in brief: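 K562 cells in RPMI 1640 with 10% FCS and 2 mM glutamine were exposed to drug for 1 h at 37 °C in the dark, then washed. They were plated at 10⁴ cells/well (8 wells per sample) and grown 4 days. MTT was added for 5 h, formazan dissolved in DMSO, and OD read at 550 nm. IC50 is the dose reducing OD to 50% of control.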

[8] = test system: Nucleic Acid; test: Thermal stabilization of duplex form of calf thymus DNA after incubation for 4 hours; format: functional; conditions: Bos taurus; method in brief: as §1
[9] = test system: MOLT-4; test: Compound was tested for 50% growth inhibition against human leukemia MOLT-4 cell line; format: functional
[10] = test system: A498; test: Compound was tested for 50% growth inhibition against human renal cancer A498 cell line; format: functional
[11] = test system: OVCAR-8; test: Compound was tested for 50% growth inhibition against human ovarian cancer OVCAR-8 cell line; format: functional
[12] = test system: CCRF-CEM; test: Compound was tested for 50% growth inhibition against human leukemia CCRF-CEM cell line; format: functional
[13] = test system: HOP-92; test: Compound was tested for 50% growth inhibition against human non-small cell lung cancer […] cell line; format: functional
[14] = test system: UO-31; test: Compound was tested for 50% growth inhibition against human renal cancer UO-31 cell line; format: functional
[15] = test system: LOX IMVI; test: Compound was tested for 50% growth inhibition against human melanoma LOXIMVI cell line; format: functional
[16] = Compound was tested for inhibition of restriction endonuclease BamH1 enzyme at a concentration of 10 uM;Inhibited; method in brief: as §2
[17] = test system: HL-60; test: Compound was tested for 50% growth inhibition against human leukemia […] cell line; format: functional
[18] = test system: NCI-H460; test: Compound was tested for 50% growth inhibition against human non-small cell lung cancer NCI-H460 cell line; format: functional
[19] = test system: SW-620; test: Compound was tested for 50% growth inhibition against human colon cancer SW 620 cell line; format: functional
[20] = test system: NCI-H322M; test: Compound was tested for 50% growth inhibition against human non-small cell lung cancer NCI-H322M cell line; format: functional
[21] = test system: IGROV-1; test: Compound was tested for 50% growth inhibition against human ovarian cancer IGROVI cell line; format: functional
[22] = test system: NCI-H226; test: Compound was tested for 50% growth inhibition against human non-small cell lung cancer NCI-H226 cell line; format: functional
[23] = test system: T47D; test: Compound was tested for 50% growth inhibition against human breast cancer T-47D cell line; format: functional
[24] = test system: SK-MEL-5; test: Compound was tested for 50% growth inhibition against human melanoma SK-MEL-5 cell line; format: functional
[25] = test system: NCI/ADR-RES; test: Compound was tested for 50% growth inhibition against human breast cancer NCI/ADR-RES cell line; format: functional
[26] = test system: OVCAR-3; test: Compound was tested for 50% growth inhibition against human ovarian cancer OVCAR-3 cell line; format: functional
[27] = test system: SK-MEL-28; test: Compound was tested for 50% growth inhibition against human melanoma SK-MEL-28 cell line; format: functional
[28] = test system: Hs-578T; test: Compound was tested for 50% growth inhibition against human breast cancer HS 578T cell line; format: functional
[29] = test system: MCF7; test: Compound was tested for 50% growth inhibition against human breast cancer MCF-7 cell line; format: functional
[30] = test system: U-251; test: Compound was tested for 50% growth inhibition against human CNS cancer U251 cell line; format: functional
[31] = test system: SR; test: Compound was tested for 50% growth inhibition against human leukemia SR cell line; format: functional
[32] = test system: MDA-N; test: Compound was tested for 50% growth inhibition against human breast cancer MDA-N cell line; format: functional
[33] = test system: OVCAR-5; test: Compound was tested for 50% growth inhibition against human ovarian cancer OVCAR-5 cell line; format: functional
[34] = test system: BT-549; test: Compound was tested for 50% growth inhibition against human breast cancer BT-549 cell line; format: functional
[35] = test system: M14; test: Compound was tested for 50% growth inhibition against human melanoma M14 cell line; format: functional
[36] = test system: NCI-H23; test: Compound was tested for 50% growth inhibition against human non-small cell lung cancer NCI-H23 cell line; format: functional
[37] = test system: UACC-257; test: Compound was tested for 50% growth inhibition against human melanoma UACC-257 cell line; format: functional
[38] = test system: SF-539; test: Compound was tested for 50% growth inhibition against human CNS cancer SF-539 cell line; format: functional
[39] = test system: SF-268; test: Compound was tested for 50% growth inhibition against human CNS cancer SF-268 cell line; format: functional
[40] = test system: SN12C; test: Compound was tested for 50% growth inhibition against human renal cancer […] cell line; format: functional
[41] = test system: MDA-MB-231; test: Compound was tested for 50% growth inhibition against human breast cancer MDA-MB-231/ATCC cell line; format: functional
[42] = test system: SK-OV-3; test: Compound was tested for 50% growth inhibition against human ovarian cancer SK-OV-3 cell line; format: functional
[43] = test system: 786-0; test: Compound was tested for 50% growth inhibition against human renal cancer 786-0 cell line; format: functional
[44] = test system: HCC 2998; test: Compound was tested for 50% growth inhibition against human colon cancer HCC2998 cell line; format: functional
[45] = test system: HCT-116; test: Compound was tested for 50% growth inhibition against human colon cancer HCT116 cell line; format: functional
[46] = test system: Malme-3M; test: Compound was tested for 50% growth inhibition against human melanoma MALME-3M cell line; format: functional
[47] = test system: SF-295; test: Compound was tested for 50% growth inhibition against human CNS cancer SF-295 cell line; format: functional
[48] = test system: HT-29; test: Compound was tested for 50% growth inhibition against human colon cancer HT-29 cell line; format: functional
[49] = test system: CAKI-1; test: Compound was tested for 50% growth inhibition against human renal cancer CAKI-1 cell line; format: functional
[50] = test system: PC-3; test: Compound was tested for 50% growth inhibition against human prostate cancer PC-3 cell line; format: functional
[51] = test system: RPMI-8226; test: Compound was tested for 50% growth inhibition against human leukemia RPMI-8226 cell line; format: functional
[52] = test system: TK-10; test: Compound was tested for 50% growth inhibition against human renal cancer TK-10 cell line; format: functional
[53] = test system: ACHN; test: Compound was tested for 50% growth inhibition against human renal cancer ACHN cell line; format: functional
[54] = test system: COLO 205; test: Compound was tested for 50% growth inhibition against human colon cancer COLO 205 cell line; format: functional
[55] = test system: DU-145; test: Compound was tested for 50% growth inhibition against human prostate cancer DU-145 cell line; format: functional
[56] = test system: A549; test: Compound was tested for 50% growth inhibition against human non-small cell lung cancer A549/ATCC cell line; format: functional
[57] = test system: EKVX; test: Compound was tested for 50% growth inhibition against human non-small cell lung cancer EKVX cell line; format: functional
[58] = test system: SNB-19; test: Compound was tested for 50% growth inhibition against human CNS cancer SNB-19 cell line; format: functional
[59] = test system: HCT-15; test: Compound was tested for 50% growth inhibition against human colon cancer HCT-15 cell line; format: functional
[60] = test system: HOP-62; test: Compound was tested for 50% growth inhibition against human non-small cell lung cancer HOP-62 cell line; format: functional
[61] = test system: KM12; test: Compound was tested for 50% growth inhibition against human colon cancer KM12 cell line; format: functional
[62] = Compound was tested for inhibition of restriction endonuclease BamH1 enzyme at a concentration of 25 uM;Inhibited; method in brief: as §2

SMILES: Cc1ccc2c(c1O)NC(O)C1CC(/C=C/C(N)=O)=CN1C2=O (stereo unspecified)
- inhibition [1]: 12%

SMILES: C=C1C[C@H]2C=Nc3cc(OCCCOc4cc5c(cc4OC)C(=O)N4CC(=C)C[C@H]4C=N5)c(OC)cc3C(=O)N2C1 [SJG-136]
- C50 [2]: 0.03 µM
- ΔTm [3]: 33.6 °C
- C50 [4]: 0.045 µM
- Activity [5]: Inhibited
- ΔTm [6]: 25.7 °C
- IC50 [7]: 43 nM
- ΔTm [8]: 31.9 °C

SMILES: COc1cc2c(cc1OCCCCCOc1cc3c(cc1OC)C(=O)N1CCC[C@H]1C=N3)N=C[C@@H]1CCCN1C2=O
- ΔTm [3]: 9.4 °C
- C50 [4]: 0.07 µM
- ΔTm [6]: 3.3 °C
- IC50 [7]: 500 nM
- ΔTm [8]: 5.9 °C

SMILES: C/C=C1\C[C@H]2C=Nc3cc(O)c(OC)cc3C(=O)N2C1
- ΔTm [3]: 2.6 °C
- ΔTm [6]: 1 °C
- ΔTm [8]: 2.4 °C

SMILES: C=C1C[C@H]2C=Nc3cc(OCCCCCOc4cc5c(cc4OC)C(=O)N4CC(=C)C[C@H]4C=N5)c(OC)cc3C(=O)N2C1
- GI50 [9]: 0.012 nM
- GI50 [10]: 0.224 nM
- GI50 [11]: 0.195 nM
- C50 [2]: 0.009 µM
- GI50 [12]: 0.00646 nM
- GI50 [13]: 0.112 nM
- GI50 [14]: 0.251 nM
- ΔTm [3]: 25.8 °C
- GI50 [15]: 0.0549 nM
- Activity [16]: Inhibited
- GI50 [17]: 0.0148 nM
- GI50 [18]: 0.0955 nM
- GI50 [19]: 0.288 nM
- GI50 [20]: 0.468 nM
- GI50 [21]: 0.0049 nM
- GI50 [22]: 0.162 nM
- GI50 [23]: 0.0199 nM
- GI50 [24]: 0.245 nM
- GI50 [25]: 7.94 nM
- GI50 [26]: 0.2 nM
- GI50 [27]: 0.219 nM
- GI50 [28]: 0.302 nM
- GI50 [29]: 0.0933 nM
- GI50 [30]: 0.0427 nM
- C50 [4]: 0.004 µM
- GI50 [31]: < 0.001 nM
- GI50 [32]: 0.209 nM
- GI50 [33]: 0.309 nM
- GI50 [34]: 0.162 nM
- GI50 [35]: 0.141 nM
- GI50 [36]: 0.0832 nM
- GI50 [37]: 0.525 nM
- GI50 [38]: 0.0363 nM
- ΔTm [6]: 24.9 °C
- GI50 [39]: 0.0501 nM
- GI50 [40]: 0.0269 nM
- GI50 [41]: 0.371 nM
- GI50 [42]: 0.162 nM
- GI50 [43]: 0.0977 nM
- GI50 [44]: 0.186 nM
- GI50 [45]: 0.174 nM
- GI50 [46]: 0.162 nM
- GI50 [47]: 0.038 nM
- GI50 [48]: 0.224 nM
- GI50 [49]: 0.178 nM
- IC50 [7]: < 1 nM
- GI50 [50]: 0.617 nM
- ΔTm [8]: 25.5 °C
- GI50 [51]: 0.186 nM
- GI50 [52]: 0.295 nM
- GI50 [53]: 0.0251 nM
- GI50 [54]: 0.166 nM
- GI50 [55]: 0.049 nM
- GI50 [56]: 0.123 nM
- GI50 [57]: 1.58 nM
- GI50 [58]: 0.105 nM
- GI50 [59]: 1.74 nM
- GI50 [60]: 0.117 nM
- GI50 [61]: 0.245 nM

SMILES: COc1cc2c(cc1OCCCOc1cc3c(cc1OC)C(=O)N1CCC[C@H]1C=N3)N=C[C@@H]1CCCN1C2=O [DSB-120]
- ΔTm [3]: 15.1 °C
- C50 [4]: 0.055 µM
- ΔTm [6]: 10.2 °C
- IC50 [7]: 200 nM
- ΔTm [8]: 13.1 °C
- Activity [62]: Inhibited
